Measurements of several laboratories.
Each line is one published result; the experiments were not run side by side.
Cell line: MIA PaCa-2
Effect on: cell growth or viability

Compound	technique	time	quantity	result
CCCOc1ccc2[nH]cc(C(=O)C(C#N)=Cc3cn(CC)c4ccccc34)c2c1	MTT	48 h	IC50	5.3 µM
O=C1C(Cl)=C(NCCN2CCOCC2)C(=O)c2ccccc21	MTT	–	IC50	19.7 µM
N#CSCc1cc(=O)oc2cc(O)ccc12	SRB	–	GI50	5.3 µM
Cc1sc2c(c1C)C(c1ccc(Cl)cc1)=N[C@@H](CC(=O)NCCCCNC(=O)COc1cccc3c1C(=O)N(C1CCC(=O)NC1=O)C3=O)c1nnc(C)n1-2 (some centres unmarked)	CCK-8	72 h	IC50	> 10 µM
CNC(=O)c1ccccc1Nc1cc(Nc2ccc(N3CCOCC3)cc2OC)ncc1C(F)(F)F	MTT	48 h	IC50	1.77 µM
O=C1C(Cl)=C(NCCCN2CCCCC2)C(=O)c2ccccc21	MTT	–	IC50	4.75 µM
COc1ccc2c(C(=O)C(C#N)=Cc3cn(C)c4ccccc34)c[nH]c2c1	MTT	48 h	IC50	> 40 µM
CC(=O)N1CCC(Nc2cc(C(=O)NC[C@H](O)CN3CCc4ccccc4C3)ncn2)CC1	CCK-8	72 h	IC50	> 100 µM
CCOc1ccc2[nH]cc(C(=O)C(C#N)=Cc3cn(C)c4ccccc34)c2c1	MTT	48 h	IC50	1.35 µM
CC1=CC(=O)C(C(C)C)=CC1=O	SRB	48 h	IC50	33.2 µM
Cc1cc(=O)oc2cc(OCCCCSC#N)ccc12	SRB	–	GI50	6.3 µM
